Results taken from ChEMBL document CHEMBL1629431, “Synthesis and antitumor activity of some 2, 3-disubstituted quinazolin-4(3H)-ones and 4, 6- disubstituted- 1, 2, 3, 4-tetrahydroquinazolin-2H-ones” (2010).

How the values were obtained:
Format in all cases: functional
OVCAR-4 = assay: Growth inhibition of human OVCAR4 cells at 10 uM after 48 hrs by coulter counter method; conditions: OVCAR-4, 48 h, read-out: GI
How it was run: (§1)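 Single high-dose NCI 60-cell-line panel screen across nine tumor subpanels. Test solutions (0.2 mL) were added in duplicate to wells holding 1.8 mL of culture at 6 × 10⁴ cells/mL. Controls got PBS and DMSO at identical dilutions. Incubation was 48 h at 37 °C in humidified 5% CO₂. Cells were diluted 10-fold in saline, Coulter-counted and dilution-corrected. Results were expressed as percent growth inhibition versus control.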

MDA-MB-231 = assay: Growth inhibition of human MDA-MB-231 cells at 10 uM after 48 hrs by coulter counter method; conditions: MDA-MB-231, 48 h, read-out: GI; how it was run: as §1
MOLT-4 = assay: Growth inhibition of human MOLT4 cells at 10 uM after 48 hrs by coulter counter method; conditions: MOLT-4, 48 h, read-out: GI; how it was run: as §1
CCRF-CEM = assay: Growth inhibition of human CCRF-CEM cells at 10 uM after 48 hrs by coulter counter method; conditions: read-out: GI; how it was run: as §1
786-0 = assay: Growth inhibition of human 786-0 cells at 10 uM after 48 hrs by coulter counter method; conditions: 786-0, 48 h, read-out: GI; how it was run: as §1
UACC-62 = assay: Growth inhibition of human UACC62 cells at 10 uM after 48 hrs by coulter counter method; conditions: UACC-62, 48 h, read-out: GI; how it was run: as §1
[1] = Growth inhibition of human Hs 578T cells at 10 uM after 48 hrs by coulter counter method; conditions: read-out: GI; how it was run: as §1
U-251 = assay: Growth inhibition of human U251 cells at 10 uM after 48 hrs by coulter counter method; conditions: U-251, 48 h, read-out: GI; how it was run: as §1
M14 = assay: Growth inhibition of human M14 cells at 10 uM after 48 hrs by coulter counter method; conditions: M14, 48 h, read-out: GI; how it was run: as §1
PC-3 = assay: Growth inhibition of human PC3 cells at 10 uM after 48 hrs by coulter counter method; conditions: PC-3, 48 h, read-out: GI; how it was run: as §1
NCI-H23 = assay: Growth inhibition of human NCI-H23 cells at 10 uM after 48 hrs by coulter counter method; conditions: NCI-H23, 48 h, read-out: GI; how it was run: as §1
MDA-MB-468 = assay: Growth inhibition of human MDA-MB-468 cells at 10 uM after 48 hrs by coulter counter method; conditions: MDA-MB-468, 48 h, read-out: GI; how it was run: as §1
NCI-H522 = assay: Growth inhibition of human NCI-H522 cells at 10 uM after 48 hrs by coulter counter method; conditions: NCI-H522, 48 h, read-out: GI; how it was run: as §1
SN12C = assay: Growth inhibition of human SN12C cells at 10 uM after 48 hrs by coulter counter method; conditions: read-out: GI; how it was run: as §1
HOP-92 = assay: Growth inhibition of human HOP92 cells at 10 uM after 48 hrs by coulter counter method; conditions: HOP-92, 48 h, read-out: GI; how it was run: as §1
UO-31 = assay: Growth inhibition of human UO31 cells at 10 uM after 48 hrs by coulter counter method; conditions: UO-31, 48 h, read-out: GI; how it was run: as §1
SR = assay: Growth inhibition of human SR cells at 10 uM after 48 hrs by coulter counter method; conditions: read-out: GI; how it was run: as §1
SNB-75 = assay: Growth inhibition of human SNB75 cells at 10 uM after 48 hrs by coulter counter method; conditions: SNB-75, 48 h, read-out: GI; how it was run: as §1
IGROV-1 = assay: Growth inhibition of human IGROV1 cells at 10 uM after 48 hrs by coulter counter method; conditions: IGROV-1, 48 h, read-out: GI; how it was run: as §1
SF-539 = assay: Growth inhibition of human SF539 cells at 10 uM after 48 hrs by coulter counter method; conditions: SF-539, 48 h, read-out: GI; how it was run: as §1
NCI-H226 = assay: Growth inhibition of human NCI-H226 cells at 10 uM after 48 hrs by coulter counter method; conditions: NCI-H226, 48 h, read-out: GI; how it was run: as §1
HCT-116 = assay: Growth inhibition of human HCT116 cells at 10 uM after 48 hrs by coulter counter method; conditions: HCT-116, 48 h, read-out: GI; how it was run: as §1
MCF7 = assay: Growth inhibition of human MCF7 cells at 10 uM after 48 hrs by coulter counter method; conditions: MCF7, 48 h, read-out: GI; how it was run: as §1
SK-MEL-2 = assay: Growth inhibition of human SK-MEL-2 cells at 10 uM after 48 hrs by coulter counter method; conditions: SK-MEL-2, 48 h, read-out: GI; how it was run: as §1
KM12 = assay: Growth inhibition of human KM12 cells at 10 uM after 48 hrs by coulter counter method; conditions: KM12, 48 h, read-out: GI; how it was run: as §1
SK-MEL-28 = assay: Growth inhibition of human SK-MEL-28 cells at 10 uM after 48 hrs by coulter counter method; conditions: SK-MEL-28, 48 h, read-out: GI; how it was run: as §1
SK-OV-3 = assay: Growth inhibition of human SKOV3 cells at 10 uM after 48 hrs by coulter counter method; conditions: SK-OV-3, 48 h, read-out: GI; how it was run: as §1
A549 = assay: Growth inhibition of human A549 cells at 10 uM after 48 hrs by coulter counter method; conditions: A549, 48 h, read-out: GI; how it was run: as §1
SF-268 = assay: Growth inhibition of human SF268 cells at 10 uM after 48 hrs by coulter counter method; conditions: SF-268, 48 h, read-out: GI; how it was run: as §1
T47D = assay: Growth inhibition of human T47D cells at 10 uM after 48 hrs by coulter counter method; conditions: read-out: GI; how it was run: as §1
COLO 205 = assay: Growth inhibition of human COLO205 cells at 10 uM after 48 hrs by coulter counter method; conditions: COLO 205, 48 h, read-out: GI; how it was run: as §1
HL-60(TB) = assay: Growth inhibition of human HL-60(TB) cells at 10 uM after 48 hrs by coulter counter method; conditions: HL-60, 48 h, read-out: GI
How it was run: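 Part of the NCI 60-cell-line single-high-dose panel. Cells were seeded at 6 × 10⁴ cells/mL with test solution in duplicate wells, alongside PBS/DMSO controls at identical dilutions. Plates were held 48 h at 37 °C in a humidified 5% CO₂ incubator. Cells were then diluted 10-fold in saline and counted by Coulter counter, with counts corrected for dilution. Results are percent growth of treated cells, reported as GI %.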

OVCAR-8 = assay: Growth inhibition of human OVCAR8 cells at 10 uM after 48 hrs by coulter counter method; conditions: OVCAR-8, 48 h, read-out: GI; how it was run: as §1
CAKI-1 = assay: Growth inhibition of human Caki1 cells at 10 uM after 48 hrs by coulter counter method; conditions: CAKI-1, 48 h, read-out: GI; how it was run: as §1
K562 = assay: Growth inhibition of human K562 cells at 10 uM after 48 hrs by coulter counter method; conditions: K562, 48 h, read-out: GI; how it was run: as §1

| SMILES | inhibition of growth at 10 µM (OVCAR-4) | inhibition of growth at 10 µM (MDA-MB-231) | inhibition of growth at 10 µM (MOLT-4) | inhibition of growth at 10 µM (CCRF-CEM) | inhibition of growth at 10 µM (786-0) | inhibition of growth at 10 µM (UACC-62) | inhibition of growth at 10 µM [1] | inhibition of growth at 10 µM (U-251) | inhibition of growth at 10 µM (M14) | inhibition of growth at 10 µM (PC-3) | inhibition of growth at 10 µM (NCI-H23) | inhibition of growth at 10 µM (MDA-MB-468) | inhibition of growth at 10 µM (NCI-H522) | inhibition of growth at 10 µM (SN12C) | inhibition of growth at 10 µM (HOP-92) | inhibition of growth at 10 µM (UO-31) | inhibition of growth at 10 µM (SR) | inhibition of growth at 10 µM (SNB-75) | inhibition of growth at 10 µM (IGROV-1) | inhibition of growth at 10 µM (SF-539) | further results |
| --- | --- | --- | --- | --- | --- | --- | --- | --- | --- | --- | --- | --- | --- | --- | --- | --- | --- | --- | --- | --- | --- |
| COc1ccc(C(=O)CSc2nc3ccccc3c(=O)n2-c2ccc(OC)cc2)cc1 | 30% | 30% | 49.4% | 70.3% | 30% | 30% | 30% | 30% | 30% | 30% | 30% | 30.8% | < 30% | 30% | 30% | 30.3% | 34.9% | 30% | 30% | 30% | inhibition of growth at 10 µM (NCI-H226): 30%; inhibition of growth at 10 µM (HCT-116): 30%; inhibition of growth at 10 µM (MCF7): 30%; inhibition of growth at 10 µM (SK-MEL-2): 30%; inhibition of growth at 10 µM (KM12): 30%; inhibition of growth at 10 µM (SK-MEL-28): 30%; inhibition of growth at 10 µM (SK-OV-3): 30%; inhibition of growth at 10 µM (A549): 30.8%; inhibition of growth at 10 µM (SF-268): 30%; inhibition of growth at 10 µM (T47D): 30%; inhibition of growth at 10 µM (COLO 205): 30%; inhibition of growth at 10 µM (HL-60(TB)): 43%; inhibition of growth at 10 µM (OVCAR-8): 30% |
| CCn1c(SC)nc2ccccc2c1=O | 30% | 30% | 30% | 49.5% | 30% | 30% | 30% | 30% | 30% | 30% | 30% | 30% | 30% | 30% | 60.8% | 30% | 30% | 30% | 30% | 30% | inhibition of growth at 10 µM (CAKI-1): 42.9%; inhibition of growth at 10 µM (K562): 30%; inhibition of growth at 10 µM (NCI-H226): 30%; inhibition of growth at 10 µM (HCT-116): 30%; inhibition of growth at 10 µM (MCF7): 30%; inhibition of growth at 10 µM (SK-MEL-2): 30%; inhibition of growth at 10 µM (KM12): 30%; inhibition of growth at 10 µM (SK-MEL-28): 30%; inhibition of growth at 10 µM (SK-OV-3): 30%; inhibition of growth at 10 µM (A549): 30%; inhibition of growth at 10 µM (SF-268): 30%; inhibition of growth at 10 µM (T47D): 30%; inhibition of growth at 10 µM (COLO 205): 30%; inhibition of growth at 10 µM (HL-60(TB)): 34.8%; inhibition of growth at 10 µM (OVCAR-8): 30% |
| O=c1c2ccccc2nc(Nc2nnc(-c3ccc(Cl)cc3)s2)n1-c1ccccc1 | 30% | 30% | 30% | 30% | 30% | 30% | 30% | 30% | 30% | 30% | 30% | 30% | 31.9% | 30% | 30% | 30% | 30% | 30% | 65.9% | 30% | inhibition of growth at 10 µM (CAKI-1): 30%; inhibition of growth at 10 µM (K562): 30%; inhibition of growth at 10 µM (NCI-H226): 30%; inhibition of growth at 10 µM (HCT-116): 30%; inhibition of growth at 10 µM (MCF7): 30%; inhibition of growth at 10 µM (SK-MEL-2): 30%; inhibition of growth at 10 µM (KM12): 30%; inhibition of growth at 10 µM (SK-MEL-28): 30%; inhibition of growth at 10 µM (SK-OV-3): 30%; inhibition of growth at 10 µM (A549): 30%; inhibition of growth at 10 µM (SF-268): 30%; inhibition of growth at 10 µM (T47D): 30%; inhibition of growth at 10 µM (COLO 205): 30%; inhibition of growth at 10 µM (HL-60(TB)): 30%; inhibition of growth at 10 µM (OVCAR-8): 30% |
